The source of these data is PMC5819740 (ACS chemical biology, 2017).

Series [1] addresses T1, EcDHFR (Escherichia coli, UniProt P0ABQ4). In words: biochemical. The format is biochemical. Conditions: for Inhibition of EcDHFR activity in single-concentration initial screen: 1mM inhibitor (Fig 2A legend).
Series [2] has as its target T1, EcDHFR. The format is binding. Conditions: thermal shift at single concentration of 0.5 mM small molecule, 5μM EcDHFR.
In series [3] the target is T1, EcDHFR. The format is biochemical. Conditions: lower substrate, global non-linear fits.
Series [4] addresses EcDHFR L28R mutant. In words: DHFR inhibition assay on drug-resistant single mutant. Conditions: L28R mutant vs wild-type. The format is biochemical, Escherichia coli. The essentials:
(§1)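 Purified recombinant E. coli DHFR (wild-type, or L28R, A26T/L28R, P21L/L28R mutants) in 100mM HEPES pH 7.3 at ~22 °C with 60 μM NADPH, 50 μM H2F and varied test compound; wild-type enzyme at 16.7nM. Reactions were enzyme-started, and NADPH consumption was followed at 340 nm for 100 s (initial rates, <5% product), corrected for non-enzymatic NADPH loss. Run in duplicate; IC50 fitted to y = 100%/[1+(I/IC50)].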

In series [5] the target is EcDHFR A26T/L28R mutant. In words: DHFR inhibition assay on drug-resistant double mutant. The format is biochemical, Escherichia coli. Conditions: A26T/L28R mutant vs wild-type. In short, it runs like this: as §1
For series [6], the target named is EcDHFR P21L/L28R mutant. The series is described as above. Conditions: P21L/L28R mutant vs wild-type. The format is biochemical, Escherichia coli. The essentials: as §1
The target in series [7] is T1, EcDHFR. Conditions: cited from earlier work.
The nature of series [8]: Insolubility limit in growth assay medium. Conditions: 30 °C, aqueous buffer, kinetic from dmso stock.
The test system of series [9] is E. coli cultures. The series is described as follows: Rescue of growth by metabolic complement folAmix. The format is cell-based. Conditions: M9-media supplemented with folAmix; different resveratrol concentrations.
Series [10] relates to Escherichia coli. To be noted: read-out: estimated IC50 (antibacterial activity); cited from earlier work.
Series [11] has as its system E. coli strain with chromosomal folA replaced by mutant L28R. Conditions: cited from earlier work.
[12] abbreviates: 60μM NADPH, 50μM H2F, 100mM HEPES pH 7.3, 16.7nM EcDHFR, ± S.E.
[13] abbreviates: substrate H2F, saturating NADPH.

Where two headings read alike, the source gives them in different places. Bounds are passed on as bounds.

T1 sequence (P0ABQ4 whole entry): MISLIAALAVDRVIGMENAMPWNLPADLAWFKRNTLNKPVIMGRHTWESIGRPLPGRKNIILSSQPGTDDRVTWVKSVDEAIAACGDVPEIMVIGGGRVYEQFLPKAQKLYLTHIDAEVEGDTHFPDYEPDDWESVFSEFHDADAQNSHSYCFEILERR

`O=S(=O)(O)c1cc(N=C=S)ccc1C=Cc1ccc(N=C=S)cc1S(=O)(=O)O` [DIDS]: the IC50 in series [1] (setting [12]) stood at 51 ± 1.7 µM. Besides, the “Inhibition of EcDHFR activity in single-concentration initial screen” value (“Inhibition of EcDHFR activity” below) in series [1] is on record as “showed inhibition”.

For the compound `O=[N+]([O-])c1ccc(/C=C/c2ccc([N+](=O)[O-])cc2S(=O)(=O)O)c(S(=O)(=O)O)c1` [DNDS, dinitro disulfonic acid], in series [1] (setting [12]), the IC50 is 45.3 ± 10.1 µM. In series [1], the “Inhibition of EcDHFR activity” value is “showed inhibition”. In [2], the ΔTm came to 1.9 °C.

In turn, `Nc1ccc(C=Cc2ccc(N)cc2S(=O)(=O)O)c(S(=O)(=O)O)c1` [flavonic acid] registered an IC50 in [1] (setting [12]) of 36.7 ± 3.1 µM. Moreover, the “Inhibition of EcDHFR activity” value in series [1] is on record as “showed inhibition”. For the same compound, in series [3] (setting [13]), the αKi was 76.25 ± 6.82 µM.

For the compound `COc1ccc(CC(=O)c2ccc(O)cc2O)cc1` [ononetin], half-maximal inhibition in series [1] (IC50) required 83.4 ± 1.1 µM. In [1], this compound came in with a Ki of 83.4 µM. The “Inhibition of EcDHFR activity” value in series [1] is “inhibits the enzyme”. Further, the “Inhibition Mechanism” value in series [3] (NADPH titrated at saturating H2F) is “uncompetitive inhibition”. Further, the αKi amounted to 111.2 ± 12.37 µM in series [3] (setting [13]) and 113.2 ± 13.1 µM in series [3] (substrate NADPH, saturating H2F). Besides, the “IC50 curve compared with wild-type enzyme” value in [4], in series [5] and in series [6] was “superimposable” each time. The “Binding to EcDHFR by DSF” value in series [7] is listed as “showed binding to EcDHFR”.

As to `Oc1cc(O)cc(/C=C/c2ccc(O)cc2O)c1` [oxyresveratrol], the solubility in series [8] is at most 250 µM.

For the compound `Oc1ccc(/C=C/c2cc(O)cc(O)c2)cc1` [resveratrol], the IC50 in [1] is 95.7 ± 3 µM; in [10], 250 µM. The compound further registered a Ki in series [1] of 95.7 µM. For the same compound, the “Inhibition of EcDHFR activity” value in [1] is recorded as “showed inhibition”. The αKi in series [3] (setting [13]) amounted to 88.30 ± 6.02 µM. Further, the “IC50 curve compared with wild-type enzyme” value in series [4], in [5] and in [6] was “superimposable” in each case. For the same compound, the “Effect of folAmix on growth of inhibited cells” value in [9] is reported as “fully restores growth”. Also, in series [8], the solubility is at most 250 µM.

Regarding `COc1cc(Cc2cnc(N)nc2N)cc(OC)c1OC` [trimethoprim], the “Increase in resistance conferred by L28R variant” value in series [11] is on record as “approximately 50 fold”.

What is called IC50 is the midpoint of a concentration-inhibition curve. Broadly, the ΔTm is the change in melting temperature against a reference sample. As a reminder, the Ki is the dissociation constant of the complex between target and ligand, obtained from inhibition or displacement. What is called solubility is the concentration that dissolves in the medium under given conditions.
